Data taken from ChEMBL document CHEMBL4257550, “Novel hybrids derived from aspirin and chalcones potently suppress colorectal cancer in vitro and in vivo” (Medchemcomm, 2018).
pIC50: −log10 of the molar value. Calls of active or inactive are those of the source. No cut-off for these calls is given here.

What was measured:
[1] = system: HCT-8; assay: Antiproliferative activity against human HCT8 cells at 10 uM after 72 hrs by MTT assay relative to control; format: functional
Procedure, shortened: (§1)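 Cells treated with or without compound at 10 μM for 72 h, proliferation measured by MTT (4 h, formazan in DMSO, 570 nm). Inhibition (%) relative to untreated cells; mean ± SD of three independent experiments.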

[2] = system: DLD-1; assay: Antiproliferative activity against human DLD1 cells at 10 uM after 72 hrs by MTT assay relative to control; format: functional; procedure, shortened: as §1
[3] = Cytotoxicity against human CCD-841 cells after 72 hrs by MTT assay; format: cell-based; settings: CCD-841, 72 h
Procedure, shortened: (§2)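 HCT-8, DLD-1 and CCD841 cells seeded in 96-well plates, exposed to vehicle or compound for 72 h. MTT (5 mg/mL in PBS) added for a further 4 h, formazan dissolved in DMSO, absorbance read at 570 nm. IC50 taken as the concentration inhibiting 50% of proliferation; mean ± SD of three independent experiments.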

[4] = system: DLD-1; assay: Antiproliferative activity against human DLD1 cells after 72 hrs by MTT assay; format: functional, cell-based; settings: DLD-1, 72 h; procedure, shortened: as §2
[5] = system: HCT-8; assay: Antiproliferative activity against human HCT8 cells after 72 hrs by MTT assay; format: functional, cell-based; settings: HCT-8, 72 h; procedure, shortened: as §2
[6] = system: HCT-8; assay: Antiproliferative activity against human HCT8 cells after 72 hrs in presence of ASA by MTT assay; format: functional, cell-based; settings: HCT-8, 72 h; procedure, shortened: as §2
[7] = system: DLD-1; assay: Antiproliferative activity against human DLD1 cells after 72 hrs in presence of ASA by MTT assay; format: functional, cell-based; settings: DLD-1, 72 h; procedure, shortened: as §2
[8] = system: HCT-8; assay: Cell cycle arrest in human HCT8 cells assessed as accumulation at S phase at 2.5 uM after 24 hrs by propidium iodide staining based flow cytometry (reference value: 36.19%); format: functional
[9] = system: Mus musculus; assay: Toxicity in BALB/c mouse xenografted with human HCT8 cells assessed as change in body weight at 60 mg/kg, ip administered daily for 32 days; format: organism-based; settings: in vivo, 768 h
Procedure, shortened: (§3)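 Male BALB/c nude mice (5–6 weeks, 18–20 g) inoculated s.c. with 1 × 10^7 HCT-8 cells. At tumours of 180–200 mm³, mice randomized and dosed i.p. daily for 32 days with 60 mg/kg or an equal volume of Tween 80/PBS (5:95) vehicle. Caliper length and width every 4 days, TV = width² × length/2. Tumour weight and body weight also recorded; n = 6 per group, mean ± SD.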

[10] = system: HCT-8; assay: Cell cycle arrest in human HCT8 cells assessed as accumulation at G2 phase at 5 uM after 24 hrs by propidium iodide staining based flow cytometry (reference value: 23.77%); format: functional
[11] = system: HCT-8; assay: Induction of reactive oxygen species generation in human HCT8 cells at 2.5 to 10 uM after 24 hrs by DCFH-DA staining based flow cytometry; format: functional, cell-based
Procedure, shortened: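 HCT-8 cells exposed to 0, 2.5, 5 or 10 μM for 24 h, loaded with 10 μM DCFH-DA at 37 °C for 20 min, washed three times in PBS. Intracellular ROS as DCF fluorescence by flow cytometry, Ex/Em 488/530 nm.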

[12] = system: HCT-8; assay: Antitumor activity against human HCT8 cells xenografted in BALB/c mouse assessed as reduction in tumor weight at 60 mg/kg, ip administered daily for 32 days measured every 4 days during compound dosing relative to control; format: functional; design: scale not given: the % may be the effect or the level left; procedure, shortened: as §3
[13] = system: HCT-8; assay: Antitumor activity against human HCT8 cells xenografted in BALB/c mouse assessed as reduction in tumor volume at 60 mg/kg, ip administered daily for 32 days measured every 4 days during compound dosing; format: functional, organism-based; procedure, shortened: as §3
[14] = system: HCT-8; assay: Induction of apoptosis in human HCT8 cells assessed as early apoptotic cells at 2.5 uM after 24 hrs by Annexin V-FITC/propidium iodide staining based flow cytometry (reference value: 0.25%); format: functional
[15] = system: HCT-8; assay: Induction of apoptosis in human HCT8 cells after 24 hrs by Annexin V-FITC/propidium iodide staining based flow cytometry; format: functional, cell-based
[16] = system: HCT-8; assay: Cell cycle arrest in human HCT8 cells assessed as accumulation at G1 phase at 5 uM after 24 hrs by propidium iodide staining based flow cytometry (reference value: 48.08%); format: functional
[17] = system: HCT-8; assay: Cell cycle arrest in human HCT8 cells assessed as accumulation at S phase at 5 uM after 24 hrs by propidium iodide staining based flow cytometry (reference value: 36.19%); format: functional
[18] = system: HCT-8; assay: Cell cycle arrest in human HCT8 cells assessed as accumulation at G2 phase at 2.5 uM after 24 hrs by propidium iodide staining based flow cytometry (reference value: 23.77%); format: functional
[19] = system: HCT-8; assay: Cell cycle arrest in human HCT8 cells assessed as accumulation at G2 phase at 10 uM after 24 hrs by propidium iodide staining based flow cytometry (reference value: 23.77%); format: functional
[20] = system: HCT-8; assay: Cell cycle arrest in human HCT8 cells assessed as accumulation at G1 phase at 10 uM after 24 hrs by propidium iodide staining based flow cytometry (reference value: 48.08%); format: functional
[21] = system: HCT-8; assay: Induction of apoptosis in human HCT8 cells assessed as increase in cleaved PARP expression after 24 hrs by Western blotting analysis; format: functional, cell-based
Procedure, shortened: (§4)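 HCT-8 cells (1 × 10^6/well, six-well plates) left overnight, then given 0.1% DMSO or compound (0, 2.5, 5, 10 μM) for 24 h. Lysed 30 min at 4 °C, cleared at 15000 rpm, protein by BCA. 20 μg per lane on 7.5% SDS-PAGE, moved to PVDF, blocked in 5% milk/TBS-0.05% Tween 20. Probed for caspase 3, cleaved caspase 3, PARP, cleaved PARP and GAPDH; ECL detection.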

[22] = system: HCT-8; assay: Induction of apoptosis in human HCT8 cells assessed as late apoptotic cells at 2.5 uM after 24 hrs by Annexin V-FITC/propidium iodide staining based flow cytometry (reference value: 2.4%); format: functional
[23] = system: HCT-8; assay: Induction of apoptosis in human HCT8 cells assessed as late apoptotic cells at 10 uM after 24 hrs by Annexin V-FITC/propidium iodide staining based flow cytometry (reference value: 2.4%); format: functional
[24] = Selectivity index, ratio of IC50 for human CCD-841 cells to IC50 for DLD1 human cells; format: toxicity; settings: CCD-841 cells versus DLD1 cells
Procedure, shortened: (§5)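 Ratio of the CCD841 MTT IC50 to the HCT-8 or DLD-1 IC50, each IC50 from a 72 h MTT assay (570 nm), mean of three independent experiments.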

[25] = system: HCT-8; assay: Cell cycle arrest in human HCT8 cells assessed as accumulation at G0/G1 phase after 24 hrs by propidium iodide staining based flow cytometry; format: functional
[26] = system: HCT-8; assay: Induction of apoptosis in human HCT8 cells assessed as increase in cleaved caspase3 expression after 24 hrs by Western blotting analysis; format: functional, cell-based; procedure, shortened: as §4
[27] = system: HCT-8; assay: Induction of apoptosis in human HCT8 cells assessed as late apoptotic cells at 5 uM after 24 hrs by Annexin V-FITC/propidium iodide staining based flow cytometry (reference value: 2.4%); format: functional
[28] = system: HCT-8; assay: Induction of apoptosis in human HCT8 cells assessed as early apoptotic cells at 5 uM after 24 hrs by Annexin V-FITC/propidium iodide staining based flow cytometry (reference value: 0.25%); format: functional
[29] = system: HCT-8; assay: Cell cycle arrest in human HCT8 cells assessed as accumulation at G1 phase at 2.5 uM after 24 hrs by propidium iodide staining based flow cytometry (reference value: 48.08%); format: functional
[30] = system: HCT-8; assay: Cell cycle arrest in human HCT8 cells assessed as accumulation at S phase at 10 uM after 24 hrs by propidium iodide staining based flow cytometry (reference value: 36.19%); format: functional
[31] = system: HCT-8; assay: Induction of apoptosis in human HCT8 cells assessed as early apoptotic cells at 10 uM after 24 hrs by Annexin V-FITC/propidium iodide staining based flow cytometry (reference value: 0.25%); format: functional
[32] = Selectivity index, ratio of IC50 for human CCD-841 cells to IC50 for HCT8 human cells; format: toxicity; settings: CCD-841 cells versus HCT8 cells, read-out: Ratio IC50; procedure, shortened: as §5

With `COc1cccc(/C=C/C(=O)c2ccc(Cl)cc2)c1OC(=O)c1ccccc1OC(C)=O` the Activity [1] was “Active” and the Activity [2] was “Active”.

With `O=c1[nH]cc(F)c(=O)[nH]1` [FLUOROURACIL] the pIC50 [3] was 4.45.

For `CC(=O)Oc1ccccc1C(=O)Oc1ccccc1/C=C/C(=O)c1ccc(Br)cc1`, the Activity [1] was “Active” and the Activity [2] was “Active”.

`CC(=O)Oc1ccccc1C(=O)Oc1ccc(F)cc1/C=C/C(=O)c1ccc(Cl)cc1` gave an Activity [1] of over 50%, a pIC50 [4] of 5.46 and an Activity [2] of over 50%. It also gave a pIC50 [5] of 5.57.

In the case of `CC(=O)Oc1ccccc1C(=O)Oc1ccc(Br)cc1/C=C/C(=O)c1ccc(Cl)cc1`, the Activity [1] was “Active” and the Activity [2] was “Active”.

With `COc1ccc(C(=O)/C=C/c2ccccc2OC(=O)c2ccccc2OC(C)=O)cc1` the Activity [1] was “Active” and the Activity [2] was “Active”.

In the case of `CC(=O)Oc1ccccc1C(=O)Oc1ccc(C)cc1/C=C/C(=O)c1ccc(Cl)cc1`, the Activity [1] was “Active” and the Activity [2] was “Active”.

Compound `CC(=O)Oc1ccccc1C(=O)Oc1ccccc1/C=C/C(=O)c1ccc(Cl)cc1` has an Activity [1] of over 50% and an Activity [2] of over 50%.

In the case of `O=C(/C=C/c1cc(F)ccc1O)c1ccc(Cl)cc1`, the pIC50 [6] was 5.03, the pIC50 [4] was 4.88 and the pIC50 [5] was 4.59. For the same compound, the pIC50 [7] was 5.10.

In the case of `COc1ccc(/C=C/C(=O)c2ccc(Cl)cc2)c(OC(=O)c2ccccc2OC(C)=O)c1`, the Activity [1] was “Active” and the Activity [2] was “Active”.

In the case of `CC(=O)Oc1ccccc1C(=O)Oc1ccccc1/C=C/C(=O)c1ccc([N+](=O)[O-])cc1`, the Activity [1] was over 50% and the Activity [2] was over 50%.

In the case of `CC(=O)Oc1ccccc1C(=O)Oc1ccccc1/C=C/C(=O)c1ccc(C)cc1`, the Activity [1] was “Active” and the Activity [2] was “Active”.

For `CC(=O)Oc1ccccc1C(=O)Oc1ccccc1/C=C/C(=O)c1ccc(C#N)cc1`, the Activity [1] was “Active” and the Activity [2] was “Active”.

In the case of `COc1ccc(O)c(/C=C/C(=O)c2ccc(Cl)cc2)c1`, the pIC50 [6] was 5.20, the pIC50 [4] was 4.83 and the pIC50 [5] was 4.71. For the same compound, the pIC50 [7] was 5.16.

In the case of `COc1ccc(OC(=O)c2ccccc2OC(C)=O)c(/C=C/C(=O)c2ccc(Cl)cc2)c1`, the Activity [8] was 34.16%, the Activity [9] was “Non-Toxic” and the Activity [10] was 10.82%. The Activity [11] was “Active”, the Activity [12] was 42% and the Activity [13] was “Active”. The Activity [14] was 9.7%, the Activity [15] was “Dose-dependent effect” and the Activity [16] was 51.03%. The Activity [1] was over 50%, the pIC50 [4] was 5.57 and the Activity [17] was 38.16%. It also gave an Activity [18] of 17.76%, an Activity [2] of over 50% and an Activity [19] of 8.77%. For the same compound, the Activity [20] was 56.46%, the Activity [21] was “Dose-dependent effect” and the Activity [22] was 6.41%. It also gave a pIC50 [5] of 5.62, an Activity [23] of 37.01% and a selectivity ratio [24] of 7.2. For the same compound, the pIC50 [3] was 4.71, the Activity [25] was “Dose-dependent effect” and the Activity [26] was “Dose-dependent effect”. The Activity [27] was 13.49%, the Activity [28] was 14.22% and the Activity [29] was 48.08%. The Activity [30] was 34.77%, the Activity [31] was 21.46% and the selectivity ratio [32] was 8.

Compound `CC(=O)Oc1ccccc1C(=O)O` [ASPIRIN] has a pIC50 [4] of under 4.00 and a pIC50 [5] of under 4.00.

In the case of `CC(=O)Oc1ccccc1C(=O)Oc1ccc(Cl)cc1/C=C/C(=O)c1ccc(Cl)cc1`, the Activity [1] was “Active” and the Activity [2] was “Active”.
